Experiments:
Autotaxin [1] = molecular target: T1, Autotaxin (Homo sapiens, UniProt Q13822); assay: Inhibition of human recombinant C-terminal FLAG-tagged autotaxin expressed in baculovirus-infected Sf9 cells assessed as FS-3 hydrolysis at 10 uM relative to control
In short: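 Single-dose screen: inhibitor 10 μM final, purified recombinant human ATX 8.3 nM, FS-3 1 μM, fatty acid free BSA 30 μM in Tris pH 8 buffer (1 mM MgCl2, 1 mM CaCl2, 3 mM KCl, 140 mM NaCl), 37 °C. Fluorescence (ex 485/em 538) read every 2 min; percent activity vs vehicle after no-ATX subtraction at 1 h; mean ± SD of three wells.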

Autotaxin [2] = molecular target: T1, Autotaxin; assay: Inhibition of human recombinant C-terminal FLAG-tagged autotaxin expressed in baculovirus-infected Sf9 cells assessed as FS-3 hydrolysis
In short: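 Dose response: final inhibitor 30, 10, 3, 1, 0.3, 0.1, 0.03 μM, plus 0.01 and 0.003 μM for some compounds; purified human ATX 8.3 nM, 1 μM FS-3, 30 μM fatty acid free BSA, Tris pH 8 buffer, 37 °C. Fluorescence ex 485/em 538 every 2 min; percent activity vs vehicle at 1 h after no-ATX background subtraction; mean of three wells.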

Row | SMILES | inhibition (Autotaxin [1]) [%] | IC50 (Autotaxin [2]) [µM]
1 | O=S(=O)([O-])c1cccc2c1c(Nc1ccccc1)cc1c2nc2cc(S(=O)(=O)O)c(Nc3ccccc3)cc2[n+]1-c1ccccc1 | 51 | 9.3
2 | CC(=O)Nc1cc(/N=N/c2ccc(NC(=O)c3ccc(N)cc3)cc2C)c(S(=O)(=O)O)cc1/N=N/c1ccc(/N=N/c2ccc(S(=O)(=O)O)cc2)cc1 | 74 | 5.4
3 | Cc1cc(-c2ccc(/N=N/c3c(N)c(S(=O)(=O)O)cc4cc(S(=O)(=O)O)ccc34)c(C)c2)ccc1/N=N/c1cc(S(=O)(=O)O)c2ccccc2c1N | 68 | 13.4
4 | Nc1c(/N=N/c2ccc(-c3ccc(/N=N/c4c(S(=O)(=O)O)cc5cc(S(=O)(=O)O)c(/N=N/c6ccccc6)c(O)c5c4N)cc3)cc2)ccc2c(S(=O)(=O)O)cccc12 | 75 | 2.42
5 | Nc1c(S(=O)(=O)O)cc2cc(S(=O)(=O)O)ccc2c1/N=N/c1ccc(-c2ccc(/N=N/c3c(N)c(S(=O)(=O)O)cc4cc(S(=O)(=O)O)ccc34)c(S(=O)(=O)O)c2)cc1 | 51 | 12.6
6 | Nc1ccc2cc(S(=O)(=O)O)cc(O)c2c1/N=N/c1ccc(-c2ccc(/N=N/c3c(S(=O)(=O)O)cc4cc(S(=O)(=O)O)c(/N=N/c5ccc([N+](=O)[O-])cc5)c(N)c4c3O)cc2)cc1 | 57 | 17.4
7 | O=C(N/N=C/c1ccc(O)c(S(=O)(=O)O)c1)N/N=C/c1ccc(O)c(S(=O)(=O)O)c1 | 6 | 
8 | Cc1cc(C)c(/N=N/c2cc(C)c(/N=N/c3c(S(=O)(=O)O)cc4cc(Nc5ccccc5)ccc4c3O)cc2C)c(S(=O)(=O)O)c1 | 27 | 
9 | O=C(Nc1ccccc1)C(=N/Nc1cc(S(=O)(=O)O)ccc1O)/N=N/c1cc(S(=O)(=O)O)ccc1O | 0 | 
10 | O=C(Nc1cccc(C(=O)Nc2ccc(S(=O)(=O)O)c3cc(S(=O)(=O)O)cc(S(=O)(=O)O)c23)c1)Nc1cccc(C(=O)Nc2cccc3c(S(=O)(=O)O)c(S(=O)(=O)O)cc(S(=O)(=O)O)c23)c1 | 27 | 
11 | O=C(Nc1ccc2cc(S(=O)(=O)O)ccc2c1)c1ccc([N+](=O)[O-])cc1 | -1 | 
12 | O=C(O)c1cc(O)c(O)c(OC(=O)c2cc(O)c(O)c(O)c2CNc2ccc3cc(S(=O)(=O)O)cc(S(=O)(=O)O)c3c2)c1 | 2 | 
13 | Cc1ccc(C(=O)Nc2ccc(S(=O)(=O)[O-])c3cc(S(=O)(=O)O)cc(S(=O)(=O)[O-])c23)cc1NC(=O)c1cccc(NC(=O)Nc2cccc(C(=O)Nc3cc(C(=O)Nc4ccc(S(=O)(=O)O)c5cc(S(=O)(=O)O)cc(S(=O)(=O)O)c45)ccc3C)c2)c1.Cc1ccc(C)c2c1c(NCCCCCCNc1cc(C)[n+](C)c3c(C)ccc(C)c13)cc(C)[n+]2C | 6 | 
14 | O=C(O)c1ccccc1-c1c2cc/c(=N\c3ccccc3)cc-2oc2cc(Nc3ccc(S(=O)(=O)O)cc3)ccc12 | 27 | 
15 | COc1cc(/N=N/c2cc(S(=O)(=O)O)cc3cc(S(=O)(=O)O)cc(O)c23)c(C)cc1/N=N/c1c(S(=O)(=O)O)cc2cc(Nc3ccccc3)ccc2c1O | 53 | 37.6
16 | Cc1ccc(Nc2cccc3c2C(=O)c2cccc(Nc4ccc(C)cc4S(=O)(=O)O)c2C3=O)c(S(=O)(=O)O)c1 | 6 | 
17 | Nc1cc(N)c(/N=N/c2cccc3c(S(=O)(=O)O)cccc23)cc1/N=N/c1cc([N+](=O)[O-])ccc1O | 19 | 

Row | SMILES | inhibition (Autotaxin [1]) [%] | IC50 (Autotaxin [2]) [µM]
18 | O=C(CC(C(=O)O)S(=O)(=O)O)Nc1ccc(S(=O)(=O)c2ccc(NC(=O)CC(C(=O)O)S(=O)(=O)O)cc2)cc1 (configuration not stated) | 1 | 
19 | O=S(=O)(O)c1ccccc1/C=N/NC(=S)N/N=C/c1ccccc1S(=O)(=O)O | 1 | 
20 | N=C(N/N=C/c1ccccc1S(=O)(=O)O)C(=N)N/N=C/c1ccccc1S(=O)(=O)O | 5 | 
21 | O=C(Nc1ccc(C(=O)Nc2ccc3c(O)cc(S(=O)(=O)O)cc3c2)cc1)c1ccccc1 | 21 | 
22 | CCCCc1ccc(Nc2ccc(Nc3ccc(CCCC)cc3S(=O)(=O)O)c3c2C(=O)c2ccccc2C3=O)c(S(=O)(=O)O)c1 | 8 | 
23 | Nc1ccc2c(O)c(/N=N/c3ccc(-c4ccc(/N=N/c5c(S(=O)(=O)O)cc6cc(S(=O)(=O)O)c(/N=N/c7cc(O)ccc7O)c(N)c6c5O)cc4)cc3)c(S(=O)(=O)O)cc2c1 | 1 | 
24 | Cc1ccc(C(=O)Nc2ccc(S(=O)(=O)O)c3cc(S(=O)(=O)O)cc(S(=O)(=O)O)c23)cc1NC(=O)c1cccc(NC(=O)Nc2cccc(C(=O)Nc3cc(C(=O)Nc4ccc(S(=O)(=O)O)c5cc(S(=O)(=O)O)cc(S(=O)(=O)O)c45)ccc3C)c2)c1 | 27 | 
25 | O=C1Nc2ccc(S(=O)(=O)O)cc2/C1=N/Nc1ccccc1[N+](=O)[O-] | 8 | 
26 | COc1cc(/N=N/c2ccc(/N=N/c3cc(S(=O)(=O)O)ccc3S(=O)(=O)O)c(C)c2)c(C)cc1/N=N/c1ccc(NC(=O)c2ccc(N)cc2)cc1C | 39 | 
27 | O=C(N/N=C/c1ccc(O)c(S(=O)(=O)O)c1)C(=O)N/N=C/c1ccc(O)c(S(=O)(=O)O)c1 | 5 | 
28 | O=C(N/N=C/c1ccccc1S(=O)(=O)O)C(=O)N/N=C/c1ccccc1S(=O)(=O)O | -2 | 
29 | O=C(Nc1ccc2c(O)cc(S(=O)(=O)O)cc2c1)c1ccc([N+](=O)[O-])cc1 | 12 | 
30 | COc1ccc(/C=N/NC(=O)N/N=C/c2ccc(OC)c(S(=O)(=O)O)c2)cc1S(=O)(=O)O | 2 | 
31 | O=S(=O)(O)c1ccc(O)c(/N=N/C=N/Nc2cc(S(=O)(=O)O)ccc2O)c1 | -1 | 
32 | Nc1c(S(=O)(=O)O)cc(Nc2cccc(S(=O)(=O)/C=C/S(=O)(=O)O)c2)c2c1C(=O)c1ccccc1C2=O | 43 | 
33 | O=C(N/N=C/c1ccccc1S(=O)(=O)O)N/N=C/c1ccccc1S(=O)(=O)O | -5 | 
34 | COc1ccc(/C=N/NC(=O)C(=O)N/N=C/c2ccc(OC)c(S(=O)(=O)O)c2)cc1S(=O)(=O)O | 0 | 

The next lines start with the values.

Row | inhibition (Autotaxin [1]) [%] | IC50 (Autotaxin [2]) [µM] | SMILES
35 | 67 | 18.6 | Cc1ccc(/N=N/c2c(S(=O)(=O)O)cc3cc(NC(=O)Nc4ccc5c(O)c(/N=N/c6ccc7cc(S(=O)(=O)O)ccc7c6)c(S(=O)(=O)O)cc5c4)ccc3c2O)c(C)c1
36 | 52 | 9.8 | Nc1ccc2cc(S(=O)(=O)O)cc(O)c2c1/N=N/c1ccc(NC(=O)c2ccc(C(=O)Nc3ccc(/N=N/c4c(N)ccc5cc(S(=O)(=O)O)cc(O)c45)c(S(=O)(=O)O)c3)cc2)cc1S(=O)(=O)O
37 | 49 | 23 | CC(=O)Nc1ccc(/C=C/c2ccc(NC(=O)Nc3ccc(/C=C/c4ccc(NC(C)=O)cc4S(=O)(=O)O)c(S(=O)(=O)O)c3)cc2S(=O)(=O)O)c(S(=O)(=O)O)c1
38 | 65 | 15.5 | Cc1ccc(C)c(/N=N/c2c(S(=O)(=O)O)cc3cc(NC(=O)Nc4ccc5c(O)c(/N=N/c6ccc7cc(S(=O)(=O)O)ccc7c6)c(S(=O)(=O)O)cc5c4)ccc3c2O)c1
39 | 71 | 11.6 | Cc1ccccc1/N=N/c1c(S(=O)(=O)O)cc2cc(NC(=O)Nc3ccc4c(O)c(/N=N/c5ccc6cc(S(=O)(=O)O)ccc6c5)c(S(=O)(=O)O)cc4c3)ccc2c1O
40 | 80 | 12 | Cc1cccc(/N=N/c2c(S(=O)(=O)O)cc3cc(NC(=O)Nc4ccc5c(O)c(/N=N/c6ccc7cc(S(=O)(=O)O)ccc7c6)c(S(=O)(=O)O)cc5c4)ccc3c2O)c1
41 | 55 | 8.7 | Cc1cc(/C(=C2C=C/C(=N\c3ccc(S(=O)(=O)O)cc3)C=C\2)c2ccc(Nc3ccc(S(=O)(=O)O)cc3)cc2)cc(S(=O)(=O)O)c1N
42 | 72 | 8.9 | O=C(Nc1ccc2cc(S(=O)(=O)O)ccc2c1)c1ccc(/N=N/c2c(S(=O)(=O)O)cc3cc(S(=O)(=O)O)cc(NC(=O)c4ccccc4)c3c2O)cc1
43 | 70 | 13.8 | COc1cc(/N=N/c2c(S(=O)(=O)O)cc3cc(NC(=O)Nc4ccc5c(O)c(/N=N/c6ccc7cc(S(=O)(=O)O)ccc7c6)c(S(=O)(=O)O)cc5c4)ccc3c2O)c(C)cc1N
44 | -2 |  | Nc1cc(C(=O)Nc2ccc(S(=O)(=O)O)cc2)ccc1C(=O)Nc1ccc(S(=O)(=O)O)cc1
45 | 11 |  | O=C(Nc1ccc2c(O)cc(S(=O)(=O)O)cc2c1)Nc1ccc2c(O)cc(S(=O)(=O)O)cc2c1
46 | 23 |  | O=C(Nc1ccc2c(O)c(/N=N/c3ccccc3)c(S(=O)(=O)O)cc2c1)Nc1ccc2c(O)c(/N=N/c3ccccc3)c(S(=O)(=O)O)cc2c1
47 | 36 |  | O=C(Nc1ccc2c(O)cc(S(=O)(=O)O)cc2c1)Nc1ccc2c(O)c(/N=N/c3ccc4cc(S(=O)(=O)O)ccc4c3)c(S(=O)(=O)O)cc2c1
48 | 0 |  | Nc1ccc(C(=O)Nc2ccc(C(=O)Nc3ccc(/C=C/c4ccc(NC(=O)c5ccc(N)cc5)cc4S(=O)(=O)O)c(S(=O)(=O)O)c3)cc2)cc1
49 | 77 | 1.7 | COc1cc(/N=N/c2ccc3cc(S(=O)(=O)O)cc(S(=O)(=O)O)c3c2)ccc1/N=N/c1ccc(NC(=O)c2ccc(NC(=O)c3ccccc3)cc2)cc1C
50 | -6 |  | O=C(Nc1ccc2cc(S(=O)(=O)O)cc(O)c2c1)Nc1ccc2cc(S(=O)(=O)O)cc(O)c2c1
51 | 43 |  | O=C(Nc1ccc(S(=O)(=O)c2ccc(NC(=O)Nc3ccc4cc(S(=O)(=O)O)ccc4c3)cc2)cc1)Nc1ccc2cc(S(=O)(=O)O)ccc2c1
52 | 29 |  | CC(=O)Nc1cc(S(=O)(=O)O)cc2cc(S(=O)(=O)O)c(/N=N/c3ccc(C(=O)Nc4ccc5cc(S(=O)(=O)O)ccc5c4)cc3)c(O)c12
53 | 17 |  | CC(=O)Nc1ccc(/N=N/c2c(S(=O)(=O)O)cc3cc(NC(=O)Nc4ccc5c(O)c(/N=N/c6ccccc6)c(S(=O)(=O)O)cc5c4)ccc3c2O)cc1
54 | 65 |  | Cc1cc(C(O)(c2ccc(Nc3ccccc3)cc2)c2ccc(Nc3ccc(S(=O)(=O)O)cc3)cc2)ccc1N (configuration not stated)
55 | 6 |  | O=C1c2ccc(S(=O)(=O)O)cc2C(=O)c2c(Nc3ccccc3)ccc(Nc3ccc(S(=O)(=O)O)cc3)c21

From ChEMBL document CHEMBL1156229, “Pharmacophore development and application toward the identification of novel, small-molecule autotaxin inhibitors” (J Med Chem, 2010)
